Our source for the inhibition values is PubChem BioAssay AID743247 (Broad Institute, 2014).

Screen size: about 350,000 compounds; about 300 (0.086%) were called active.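 The calls were made as follows: active = mean inhibition across replicates of 30% or more, regardless of how many single replicates reach that level; inconclusive = mean under 30% yet at least half of replicates reach 30%; inactive = the rest.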 The full list was thinned out, with actives kept by preference.

The nature of the test: inhibitors of fibronectin matrix deposition, primary screen, AH1F cells, Alexa488-fibronectin fluorescence, plate reader (AID 743247).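 Also: positive control wells lacked labelled fibronectin entirely.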 The settings on record: AH1F fibroblasts, overnight, at 12.6 µM, active compounds read high. In short, it runs like this: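 Assay system: AH1F fibroblast monolayer, labelled fibronectin deposition. Amount: 10000 cells per well. Also added: labelled fibronectin 24 nM. Compound: single-point pinned compound. Incubation: cell attachment 1 h, compound and FN exposure overnight. Detection: fluorescence after three HBSS washes, excitation 485 nm, emission 525 nm. Read-out: inhibition of fibronectin deposition signal.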
In the case of `C[C@H](CO)N1C[C@H](C)[C@@H](CN(C)C(=O)C2CC2)Oc2ncc(C#CC(C)(C)O)cc2C1=O`, the inhibition was -19.9% (inactive). For the compound `O=C(NCc1ccc(F)cc1)[C@@H]1[C@@H](CO)[C@@H]2Cn3c(cccc3=O)[C@@H]2N1C(=O)c1cccnc1`, the inhibition is 12.8% (inactive). `Cc1ccc(CS(=O)(=O)c2ncc(Cl)c(C(=O)Nc3nnc(C)s3)n2)cc1`: the inhibition was 0.254% (inactive). Turning to `COc1ccc(S(=O)(=O)N2C[C@H](O)COC[C@@H]3O[C@H](CC(=O)NCCN4CCCCC4)CC[C@H]32)cc1`, the inhibition is 4.18% (inactive). With `CO[C@H]1CN(C)C(=O)c2cc(NS(=O)(=O)c3ccccc3)ccc2OC[C@@H](C)N(Cc2nccs2)C[C@@H]1C`, the inhibition is -0.524% (inactive). As to `COc1cccc(C#Cc2ccc3c(c2)[C@@H]2[C@@H](CCN2S(=O)(=O)c2ccc(C)cc2)[C@@H](CO)N3)c1`, the inhibition was 2.44% (inactive). The value for `O=C1NCCOCc2cn(nn2)CC[C@@H]1Cc1ccccc1` was -3.44% (inactive). With `C[C@H]1CN([C@@H](C)CO)C(=O)c2c(c3ccccc3n2C)-c2ccccc2CO[C@@H]1CN(C)CC1CCCCC1`, the inhibition is -4.72% (inactive).

With `COc1ccc(-c2ccc3c(c2)O[C@@H](CN(C)CC2CCOCC2)[C@@H](C)CN([C@@H](C)CO)S3(=O)=O)cc1`, the inhibition was 5.61% (inactive). As to `COc1ccc2c3c(n(C)c2c1)[C@@H](CO)N(Cc1ccncc1)CC31CN(C(=O)Nc2cccc(F)c2)C1`, the inhibition is -9.67% (inactive). With `O=C(Cc1ccncc1)N1CC[C@@H]2[C@@H](CO)Nc3ccc(C4=CCCCC4)cc3[C@@H]21`, the inhibition is -5.08% (inactive).

On to `COc1ccc([C@@H]2C/C=C\C[C@@H](c3ccc4c(c3)OCO4)NC(=O)CCC(=O)N2)c(OC)c1`, for which the inhibition is 8.56% (inactive). For the compound `O=C(NC(=O)c1ccccc1)Nc1ccccc1O`, the inhibition is -0.509% (inactive).

For `CN1c2ccc(-c3cccc(C#N)c3)cc2[C@@H]2[C@@H](CCN2C(=O)NC2CCCCC2)[C@@H]1CO`, the inhibition is -3.13% (inactive). With `COCC(=O)Nc1ccc2c(c1)OC[C@@H](C)N(Cc1ccccc1C(=O)O)C[C@@H](C)[C@H](OC)CN(C)C2=O`, the inhibition is -5.62% (inactive). With `CO[C@H]1CN(C)C(=O)c2ccc(NC(=O)C3CCC3)cc2OC[C@H](C)NC[C@@H]1C`, the inhibition is 4.29% (inactive). Take `O=C(NC[C@@H]1[C@@H](c2ccccc2)[C@@H](CO)N1Cc1ccccn1)C1CCC1`: the inhibition was -14.4% (inactive). Regarding `Cc1cccc(CS(=O)(=O)c2ncc(Cl)c(C(=O)Nc3ccc(F)cc3)n2)c1`, the inhibition is 34.8% (active). In the case of `CN(C)C(=O)c1ccc(-c2ccc(C3[C@@H]4CN(S(=O)(=O)c5cccc(Cl)c5)C[C@H]3N4)cc2)cc1` (some centres undefined) it was -2.13% (inactive).

Usually inhibition stands for the change of the read-out against control, counted positive when it falls.
